According to ChEMBL document CHEMBL1125211, “Design and synthesis of HIV protease inhibitors. Variations of the carboxy terminus of the HIV protease inhibitor L-682,679” (J Med Chem, 1991):
pIC50: −log10 of the molar value. Values after ≈ are worked out from the molar mass of the structure shown.

Experiments:
[1] = target: T1, Human immunodeficiency virus type 1 protease (Human immunodeficiency virus 1, UniProt Q72874); experiment: Inhibitory activity against HIV protease in peptide cleavage assay
In short: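 HIV-1 protease peptide-substrate cleavage assay. Inhibitor dissolved in DMSO and added to the enzyme mixture at the required concentrations. Extent of substrate cleavage determined by HPLC. IC50 calculated from cleavage extent.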

[2] = target: T1, Human immunodeficiency virus type 1 protease; experiment: Inhibitory activity against HIV Protease in peptide cleavage assay
In short: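 HIV-1 protease substrate cleavage assay. Inhibitor was dissolved in DMSO and added to the enzyme mixture at the required concentrations. Substrate cleavage was measured by HPLC, and IC50 was calculated from the extent of cleavage.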

H9 = experiment: Ability to inhibit HIV-1 infection in H9 human T-lymphoid cells; format: functional; details: read-out: MIC100
In short: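 HIV-1 spread in culture of H9 human T-lymphoid cells, tested at concentrations up to 12 μM. Value reported as MIC100, the minimum concentration giving 100% inhibition of viral spread.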

Row | SMILES | pIC50 [1] | pIC50 [2] | MIC (H9) [µM]
1 | CC(C)[C@H](NC(=O)[C@H](Cc1ccccc1)C[C@H](O)[C@H](Cc1ccccc1)NC(=O)OC(C)(C)C)C(=O)NCC(O)CN1CCOCC1 (some centres undefined) | 9.06 | – | –
2 | CC(C)[C@H](NC(=O)[C@H](Cc1ccccc1)C[C@H](O)[C@H](Cc1ccccc1)NC(=O)OC(C)(C)C)C(=O)NCCCN1CCOCC1 | 8.54 | – | –
3 | CC(C)[C@H](NC(=O)[C@H](Cc1ccccc1)C[C@H](O)[C@H](Cc1ccccc1)NC(=O)OC(C)(C)C)C(=O)NCc1ccccc1 | 9.62 | – | –
4 | CC(C)(C)OC(=O)N[C@@H](Cc1ccccc1)[C@@H](O)C[C@@H](Cc1ccccc1)C(=O)N[C@H](C(N)=O)C1CCCCC1 | – | 8.28 | –
5 | CC(C)C[C@@H](NC(=O)[C@H](Cc1ccccc1)C[C@H](O)[C@H](Cc1ccccc1)NC(=O)OC(C)(C)C)C(N)=O | – | 5.51 | –
6 | CCC(C)[C@H](NC(=O)[C@H](Cc1ccccc1)C[C@H](O)[C@H](Cc1ccccc1)NC(=O)OC(C)(C)C)C(=O)NCc1ccccn1 (some centres undefined) | 8.89 | – | 0.78 (≈ 0.481 µg/mL)
7 | CC(C)(C)OC(=O)N[C@@H](Cc1ccccc1)[C@@H](O)C[C@@H](Cc1ccccc1)C(=O)NCC(N)=O | – | 6.26 | –
8 | CC(C)(C)OC(=O)N[C@@H](Cc1ccccc1)[C@@H](O)C[C@@H](Cc1ccccc1)C(=O)N[C@H](C(N)=O)c1ccccc1 | – | 9.05 | 1.5 (≈ 0.819 µg/mL)
9 | CC(C)C[C@H](NC(=O)[C@H](Cc1ccccc1)C[C@H](O)[C@H](Cc1ccccc1)NC(=O)OC(C)(C)C)C(=O)NCc1ccccc1 | – | 8.85 | 3 (≈ 1.85 µg/mL)
10 | CC[C@H](C)[C@H](NC(=O)[C@H](Cc1ccccc1)C[C@H](O)[C@H](Cc1ccccc1)NC(=O)OC(C)(C)C)C(=O)NCc1nc2ccccc2[nH]1 | 10.22 | – | 0.2 (≈ 0.131 µg/mL)
11 | CC(C)[C@H](NC(=O)[C@H](Cc1ccccc1)C[C@H](O)[C@H](Cc1ccccc1)NC(=O)OC(C)(C)C)C(=O)NCc1cccnc1 | 9.16 | – | –
12 | CCC(C)[C@H](NC(=O)[C@H](Cc1ccccc1)C[C@H](O)[C@H](Cc1ccccc1)NC(=O)OC(C)(C)C)C(=O)NCCCN(C)C (some centres undefined) | 8.10 | – | –
13 | CC(C)(C)OC(=O)N[C@@H](Cc1ccccc1)[C@@H](O)C[C@@H](Cc1ccccc1)C(=O)N[C@@H](Cc1ncc[nH]1)C(N)=O | 6.11 | – | –
14 | CC(C)[C@H](NC(=O)[C@H](Cc1ccccc1)C[C@H](O)[C@H](Cc1ccccc1)NC(=O)OC(C)(C)C)C(=O)NCCO | 9.36 | – | –
15 | CC(C)[C@H](NC(=O)[C@H](Cc1ccccc1)C[C@H](O)[C@H](Cc1ccccc1)NC(=O)OC(C)(C)C)C(=O)NCC(O)CO (some centres undefined) | 10.30 | – | 1.5 (≈ 0.879 µg/mL)
16 | CC(C)[C@H](NC(=O)[C@H](Cc1ccccc1)C[C@H](O)[C@H](Cc1ccccc1)NC(=O)OC(C)(C)C)C(=O)NCCN | 9.34 | – | –
17 | CCC(C)[C@H](NC(=O)[C@H](Cc1ccccc1)C[C@H](O)[C@H](Cc1ccccc1)NC(=O)OC(C)(C)C)C(=O)NCCN(C)C (some centres undefined) | 8.15 | – | –
18 | CCC(C)[C@H](NC(=O)[C@H](Cc1ccccc1)C[C@H](O)[C@H](Cc1ccccc1)NC(=O)OC(C)(C)C)C(=O)NCC(O)CO (some centres undefined) | 9.82 | – | –
19 | CC(C)C[C@H](NC(=O)[C@H](Cc1ccccc1)C[C@H](O)[C@H](Cc1ccccc1)NC(=O)OC(C)(C)C)C(=O)NC(CO)Cc1ccccc1 (some centres undefined) | 8.82 | – | –
20 | CC(C)C[C@H](NC(=O)[C@H](Cc1ccccc1)C[C@H](O)[C@H](Cc1ccccc1)NC(=O)OC(C)(C)C)C(=O)NCCCN(C)C | 7.64 | – | –
21 | CNCCNC(=O)[C@@H](NC(=O)[C@H](Cc1ccccc1)C[C@H](O)[C@H](Cc1ccccc1)NC(=O)OC(C)(C)C)C(C)C | 8.76 | – | –
22 | CC(C)C[C@H](NC(=O)[C@H](Cc1ccccc1)C[C@H](O)[C@H](Cc1ccccc1)NC(=O)OC(C)(C)C)C(=O)NCCO | 8.68 | – | 3 (≈ 1.71 µg/mL)

Row | SMILES | pIC50 [1] | pIC50 [2] | MIC (H9) [µM]
23 | CC(C)[C@H](NC(=O)[C@H](Cc1ccccc1)C[C@H](O)[C@H](Cc1ccccc1)NC(=O)OC(C)(C)C)C(=O)NCc1ccncc1 | 9.21 | – | 0.4 (≈ 0.241 µg/mL)
24 | CCC(C)[C@H](NC(=O)[C@H](Cc1ccccc1)C[C@H](O)[C@H](Cc1ccccc1)NC(=O)OC(C)(C)C)C(=O)NCc1ccccc1 (some centres undefined) | – | 9.15 | 1.5 (≈ 0.924 µg/mL)
25 | CC(C)(C)OC(=O)N[C@@H](Cc1ccccc1)[C@@H](O)C[C@@H](Cc1ccccc1)C(=O)N[C@H](C(=O)NCc1ccccc1)c1ccccc1 | 8.24 | – | –
26 | CC(C)(C)OC(=O)N[C@@H](Cc1ccccc1)[C@@H](O)C[C@@H](Cc1ccccc1)C(=O)N[C@@H](Cc1cc2ccccc2[nH]1)C(N)=O | 7.22 | – | –
27 | CC(C)(C)OC(=O)N[C@@H](Cc1ccccc1)[C@@H](O)C[C@@H](Cc1ccccc1)C(=O)N[C@@H](CO)C(N)=O | – | 6.22 | –
28 | CC(C)C[C@H](NC(=O)[C@H](Cc1ccccc1)C[C@H](O)[C@H](Cc1ccccc1)NC(=O)OC(C)(C)C)C(N)=O | – | 8.00 | –
29 | CC(C)[C@H](NC(=O)[C@H](Cc1ccccc1)C[C@H](O)[C@H](Cc1ccccc1)NC(=O)OC(C)(C)C)C(=O)NCc1nc2ccccc2[nH]1 | 9.70 | – | –
30 | CCC(C)[C@H](NC(=O)[C@H](Cc1ccccc1)C[C@H](O)[C@H](Cc1ccccc1)NC(=O)OC(C)(C)C)C(=O)NCCO (some centres undefined) | 9.34 | – | 0.4 (≈ 0.228 µg/mL)
31 | C[C@H](NC(=O)[C@H](Cc1ccccc1)C[C@H](O)[C@H](Cc1ccccc1)NC(=O)OC(C)(C)C)C(N)=O | – | 8.15 | 6 (≈ 2.9 µg/mL)
32 | CC(C)C[C@H](NC(=O)[C@H](Cc1ccccc1)C[C@H](O)[C@H](Cc1ccccc1)NC(=O)OC(C)(C)C)C(=O)NCCc1ccccc1 | 7.82 | – | –
33 | CC(C)(C)OC(=O)N[C@@H](Cc1ccccc1)[C@@H](O)C[C@@H](Cc1ccccc1)C(=O)N[C@H](C(=O)NCc1nc2ccccc2[nH]1)c1ccccc1 | 10.15 | – | –
34 | CCC(C)[C@H](NC(=O)[C@H](Cc1ccccc1)C[C@H](O)[C@H](Cc1ccccc1)NC(=O)OC(C)(C)C)C(=O)NCc1ncc[nH]1 (some centres undefined) | 9.06 | – | –
35 | CCC(C)[C@H](NC(=O)[C@H](Cc1ccccc1)C[C@H](O)[C@H](Cc1ccccc1)NC(=O)OC(C)(C)C)C(N)=O (some centres undefined) | – | 8.57 | 3 (≈ 1.58 µg/mL)
36 | CC(C)[C@H](NC(=O)[C@H](Cc1ccccc1)C[C@H](O)[C@H](Cc1ccccc1)NC(=O)OC(C)(C)C)C(=O)NCCCN(C)C | – | 8.47 | –
37 | CN(C)CCCNC(=O)[C@@H](NC(=O)[C@H](Cc1ccccc1)C[C@H](O)[C@H](Cc1ccccc1)NC(=O)OC(C)(C)C)c1ccccc1 | 7.59 | – | –
38 | CC(C)[C@H](NC(=O)[C@H](Cc1ccccc1)C[C@H](O)[C@H](Cc1ccccc1)NC(=O)OC(C)(C)C)C(N)=O | – | 8.96 | –
39 | CC(C)(C)OC(=O)N[C@@H](Cc1ccccc1)[C@@H](O)C[C@@H](Cc1ccccc1)C(=O)N[C@@H](CC1CCCCC1)C(N)=O | – | 7.19 | –
40 | CC(C)[C@H](NC(=O)[C@H](Cc1ccccc1)C[C@H](O)[C@H](Cc1ccccc1)NC(=O)OC(C)(C)C)C(=O)NCc1ccccn1 | 9.12 | – | –
41 | CCN(CC)CC(O)CNC(=O)[C@@H](NC(=O)[C@H](Cc1ccccc1)C[C@H](O)[C@H](Cc1ccccc1)NC(=O)OC(C)(C)C)C(C)C (some centres undefined) | 8.20 | – | –
42 | CC(C)(C)OC(=O)N[C@@H](Cc1ccccc1)[C@@H](O)C[C@@H](Cc1ccccc1)C(=O)N[C@@H](Cc1ccccc1)C(N)=O | – | 7.54 | –
43 | CC[C@H](C)[C@H](NC(=O)[C@H](Cc1ccccc1)C[C@H](O)[C@H](Cc1ccccc1)NC(=O)OC(C)(C)C)C(=O)NC(=O)C(N)Cc1ccccc1 (some centres undefined) | – | 9.60 | –
